Only some compounds are listed: those with a hit (about 3.7% of all), similar ones and a draw of the others.
NPY-Y1 PAM-ag = potentiators or agonists of human neuropeptide Y receptor Y1. activation, % at 3.6 µM. hit rate 0.37% among 220,000. NPY-Y1 expressing cells, potentiator/agonist activation. P25929; in the data active = activation above about 33%, passing the limit was not always enough;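 note: cells stimulated with NPY at EC10 then isoproterenol at EC100; 0% = low agonist plus stimulus and 100% = saturating agonist plus stimulus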
Target sequence (P25929 whole entry, looked up): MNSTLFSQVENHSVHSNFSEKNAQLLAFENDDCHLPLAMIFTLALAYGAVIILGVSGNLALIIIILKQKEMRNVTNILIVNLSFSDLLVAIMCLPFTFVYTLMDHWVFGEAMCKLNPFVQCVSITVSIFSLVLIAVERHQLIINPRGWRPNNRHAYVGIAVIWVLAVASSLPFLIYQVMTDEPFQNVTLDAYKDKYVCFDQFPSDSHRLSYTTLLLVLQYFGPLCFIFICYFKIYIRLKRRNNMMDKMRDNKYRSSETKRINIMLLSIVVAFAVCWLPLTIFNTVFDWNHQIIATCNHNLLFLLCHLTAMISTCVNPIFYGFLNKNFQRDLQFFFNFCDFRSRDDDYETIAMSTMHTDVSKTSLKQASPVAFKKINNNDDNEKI
Cl transport mod = modulates chloride dependent transport by human KCC2 | AID 1456 | B-score of Tl+ flux slope (higher = more flux/activation; lower = inhibition) at 10 µM | Q9H2X9 | KCC2 cells, thallium flux FluoZin-2 fluorescence | hit rate 2.2% among 190,000;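 active = thallium flux slope and its plate-corrected score both differing from the plate sample mean at a set confidence after two filtering rounds, in either direction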;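 note: slope of fluorescence scaled to starting intensity during 10 to 20 s after thallium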
NPY2 pot ag = human NPY-Y2 potentiation or agonism, primary screen. P49146. hit rate 0.45% among 220,000. cells expressing NPY-Y2, potentiator/agonist read-out. activation, % at 3.6 µM; in the data active = activation above about 27%;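 note: cells stimulated with NPY near EC25 plus isoproterenol at EC100; 0% = vehicle plus submaximal agonist and 100% = vehicle plus saturating agonist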
NPY Y1 blocker = NPY-Y1 (human) receptor antagonism; P25929; HEK293-CNG Y1 cells, membrane potential fluorescence; NPY at EC95, then isoproterenol; inhibition, % at 3.6 µM; hit rate 1% among 200,000; AID 1040;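 active = inhibition above the campaign mean inhibition of all tested compounds plus 3 SD, cut at about 20% in these data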;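 note: 0% = DMSO wells given NPY plus isoproterenol and 100% = isoproterenol alone without NPY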
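Material: HEK293 cells co-expressing NPY Y1 receptor and cyclic-nucleotide gated channel. Timing: compound incubation 1 h at room temperature, readout 45 min post-stimulation. Signal: fluorescence, membrane potential probe.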
Furin inh = inhibitors of human furin | P09958 | purified furin, fluorogenic substrate cleavage | inhibition, % at 20 µM or 30 µM | hit rate 0.061% among 220,000; in the data active = inhibition above about 25%
NPY Y2 blocker = NPY-Y2 (human) receptor antagonism; AID 793; inhibition, % at 2.7 µM; hit rate 0.99% among 140,000; P49146; NPY-Y2 expressing cells, antagonist mode;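 note: 0% = vehicle with agonist challenge and 100% = reference antagonist with challenge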
NPY-Y1 ant conf = human NPY-Y1 antagonism, confirmation. shares compounds with NPY Y1 blocker. hit rate 21% among 1,200. HEK293-CNG NPY-Y1, membrane potential fluorescence, cAMP; NPY challenge against isoproterenol-raised cAMP. inhibition, % at 3.6 µM; in the data active = inhibition above about 20%;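 note: 0% = vehicle with agonist plus stimulus and 100% = stimulus alone without agonist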
NPY2 antag ctr = counter-screen for NPY-Y1 antagonists: human NPY-Y2 antagonism; shares compounds with NPY Y1 blocker; HEK293 NPY-Y2 CNG membrane potential fluorescence; cells given NPY, then isoproterenol; inhibition, % at 3.6 µM; hit rate 28% among 1,200;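 note: 0% = DMSO with agonist challenge and 100% = reference antagonist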
* marks the source's active call; other numbers are inactive results; . = not tested or not shown; ! = not confirmed by another sample. Cut-off read from the data, not from the text of the source, unless noted: active = inhibition above about 17%; inactive = the rest.

SMILES	NPY-Y1 PAM-ag	Cl transport mod	NPY2 pot ag	NPY Y1 blocker	Furin inh	NPY Y2 blocker	NPY-Y1 ant conf	NPY2 antag ctr
COC(=O)c1cc(Cl)c(NC(=O)C(C)C)cc1OC	-13.8	1.1	-5.0	4.6	-16.2	.	.	.
COC(=O)c1cc(-c2ccc(Br)cc2)on1	-48.7	-2.33	-43.7	23.4*	-9.6	15.1	11.8	17.4*
COC(=O)/C(=N/Nc1ccccc1C)N1CCCc2ccccc21	-18.5	0.0303	-20.1	35.8*	-12.1	6.2	15.9	13.0
O=C(COC(=O)CCSc1ccc(Cl)cc1)NCc1ccccc1	-25.6	-0.835	-11.6	21.8*	2.1	14.6	8.1	9.5
COc1ccc(-n2nc3c(c2NC(=O)c2c(-c4ccccc4Cl)noc2C)CS(=O)(=O)C3)cc1	6.1	.	1.6	37.7*	-18.3	10.7	8.8	11.2
CN(C)c1ccc(/C=N/NC(=O)CCc2nc3ccccc3[nH]2)cc1	8.2	-0.737	-11.6	.	-11.7	.	.	.
O=C(NC1CCCCCC1)c1cc(-c2ccccn2)nc2ccccc12	-119.1	0.842	-72.4	23.9*	-15.9	.	24.6*	18.2*
COc1ccc(C2NC(=S)NC(O)(C(F)(F)F)C2C(=O)c2cccs2)cc1 (configuration not stated)	9.9	1.06	4.0	-1.1	-8.8	2.4	.	.
COc1ccc(-c2nnc3sc(C4CCCCC4)nn23)cc1OC	-80.4	.	-40.1	32.5*	-15.8	15.8	24.2*	38.1*
CC1CCN(C2CC(=O)N(c3ccccc3)C2=O)CC1 (configuration not stated)	2.4	-0.0589	-9.6	-4.5	-18.4	.	.	.
NS(=O)(=O)c1ccc(CCNC(=O)C2CCC(Cn3c(=S)[nH]c4ccccc4c3=O)CC2)cc1 (configuration not stated)	10.2	0.83	9.9	-1.1	-14.7	.	.	.
CCNC(=S)NNC(=O)CCn1cc(C)cn1	-9.6	0.688	0.4	-2.1	-6.1	2.1	.	.
CCCCC(=O)Nc1ccccc1N1CCN(c2ccccc2)CC1	-19.7	-2.33	-20.3	23.5*	-13.8	.	19.6	29.6*
CCOC(=O)c1ccc(NC(=O)N2CCN(c3cccc(OC)c3)CC2)cc1	0.3	-0.0895	17.2	-4.4	-4.3	.	.	.
O=S(=O)(c1ccc(Cl)nc1)N1CCN(c2ncccn2)CC1	9.8	.	-0.6	.	-18.6	.	.	.
O=C(Nc1ccccc1N1CCN(c2ccccc2)CC1)c1ccccc1F	-7.2	-0.53	-17.9	36.4*	-17.0	.	17.8	16.1
OCC1(CCCc2ccccc2)CCN(C2CCSCC2)CC1	-13.6	0.699	-28.0	25.0*	-22.6	.	9.7	12.3
Cc1cccc(NC(=S)NNC(=O)c2sccc2C)c1	-0.8	1.95	-9.4	5.0	-19.1	1.7	.	.
CC1(C)C2CCC1(CS(=O)(=O)Nc1ccc(S(=O)(=O)N3CCCCC3)cc1)C(=O)C2 (configuration not stated)	-16.6	0.318	-5.1	-2.7	-16.4	0.4	.	.
O=C(COC(=O)c1ccccc1O)Nc1cccnc1Cl	3.5	1.95	7.8	2.4	-15.3	3.3	.	.
Cc1ccc(-c2nnc(-c3cccc(Br)c3)o2)cc1	-20.2	0.878	-3.6	2.8	-10.6	12.9	.	.
N#CCSc1ncnc2sc3c(c12)CCC3	-5.0	0.3	-14.5	3.4	-17.0	2.0	.	.
CCN(CC)S(=O)(=O)c1cc(NC(=O)COc2ccc(C#N)cc2OC)ccc1C	-24.9	-0.283	-9.1	24.5*	-9.8	11.8	12.2	29.0*
CC(=O)Nc1ccccc1Nc1cc(C#N)c(C#N)cc1[N+](=O)[O-]	16.0	.	10.5	-3.9	-13.7	2.7	.	.
CCOc1cc(S(=O)(=O)NCCc2cccc(C)c2)c(OCC)cc1-n1cnnn1	-24.4	.	-10.9	-1.3	-23.2	1.2	.	.
SMILES	NPY-Y1 PAM-ag	Cl transport mod	NPY2 pot ag	NPY Y1 blocker	Furin inh	NPY Y2 blocker	NPY-Y1 ant conf	NPY2 antag ctr
N[C@@H](Cc1cc(I)c(Oc2ccc(O)c(I)c2)c(I)c1)C(=O)O	12.2	-2.17	8.8	58.8*!	-7.6	4.2	-2.7	1.9
COC(=O)c1cc(-c2cccc(OC)c2)on1	-37.9	.	-28.6	27.1*	-27.3	12.6	11.3	14.8
CSc1ccc(CN2CCC(CO)(Cc3ccc(Cl)cc3)CC2)cc1	-75.3	-1.01	-48.3	52.3*	-15.1	.	39.2*	47.9*
O=C(c1cc(COc2c(F)cccc2F)on1)N1CCC(c2ccccc2F)C1 (configuration not stated)	-15.4	-2.96	-38.2	11.1	-6.4	.	.	.
Cc1c(C(=O)N2CCOCC2)[nH]c2c1C(=O)CC(c1ccccc1Cl)C2 (configuration not stated)	-12.5	-1.4	-12.1	23.5*	-16.4	5.0	3.2	17.8*
Cc1cccc(NNC(=O)c2c(F)cccc2Cl)c1	-2.1	1.1	-8.2	.	-4.7	.	.	.
CCCCn1c(SCC(=O)N2CCC(C)CC2)nc2ccsc2c1=O	20.8	-0.222	-18.9	20.8*	-36.9	16.8	13.2	3.7
CCCCC12CN3CC(C)(CN(C1)C31C(=O)N(C)c3ccc(C)cc31)C2=O (configuration not stated)	-6.6	1.69	11.4	20.8*	6.8	3.5	1.5	8.5
CCOC(=O)c1c(CSc2cccs2)n(C)c2cc(Br)c(O)c(CN(C)C)c12	-60.0	-1.05	-52.9	59.4*	-5.9	.	51.2*	47.8*
CCOC(=O)c1c(C)n(C)c2cc(Br)c(O)c(O)c12	-5.0	0.091	-14.2	.	-1.8	.	.	.
CC#CCN(CC#CC)S(=O)(=O)c1ccc(-n2cnnn2)c(OC)c1	1.9	1.43	10.1	20.8*	-31.9	17.0	8.7	9.1
CCOc1ccc(N2C(=O)CC(Sc3ccccc3C(=O)O)C2=O)c([N+](=O)[O-])c1 (configuration not stated)	-7.3	0.0222	-13.8	-5.2	-33.0	.	.	.
CCc1ncc(C(=O)c2ccc(OC)cc2)n1C	-14.3	0.476	-0.5	28.6*	-15.7	-1.8	-0.3	0.1
O=C(Cc1ccccc1)Nc1ccccc1N1CCN(c2ccccc2)CC1	10.3	-0.544	10.0	22.4*	-20.2	14.2	8.4	9.0
CCOC(=O)CC1COCCN1C(=O)CCc1nnc(-c2ccsc2)o1 (configuration not stated)	5.8	-0.198	6.1	3.1	-21.5	.	.	.
COc1ccc(CCN(Cc2cc3cccc(C)c3[nH]c2=O)C(=O)NC2CCCCC2)cc1OC	-34.0	.	-0.4	-2.0	-9.3	1.1	.	.
Cc1oc2c(c1C(=O)c1ccc(Cl)cc1)C(=O)C(=O)c1ccccc1-2	-22.3	0.299	1.3	26.4*	-16.4	9.3	9.0	12.4
Cc1ccc(C)c(SCc2noc(C(=O)NCC3CCCO3)c2C(=O)O)c1 (configuration not stated)	-26.4	0.744	-19.9	21.5*	-13.2	10.2	21.8*	12.5
